Experimental data as given in the RNAGym collection of RNA variant scans (doi:10.1126/science.aae0568).
Fewer inactive variants are shown than the library holds.

B1: tRNA (parent)
chain: GUUCCGUUGGCGUAAUGGUAACGCGUCUCCCUCCUAAGGAGAAGACUGCGGGUUCGAGUCCCGUACGGAACG

Variants of: B1
Assay: yeast fitness relative to wild type (ratio to wild type); higher = fitter; tRNA-Arg(CCU), competitive growth, 37 C, YPD
In short: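 The tRNA-Arg(CCU) gene variants were made by chemical synthesis with a 3% per-site mutation rate at 69 sites and inserted at the native genomic locus of Saccharomyces cerevisiae. After pooling, the strains were competed in YPD at 37°C for 24 hours in six parallel replicates. Gene amplicons from the start population and each end population were read by 100-nucleotide paired-end sequencing, and Darwinian fitness relative to wild type was taken from genotype frequency changes. Genotypes needed ≥ 100 starting reads, and estimates < 0.5 were set to 0.5.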
With GUUCCGUUAGCGUAAUGGUAACGCGUCUCCCUCCUUAGAAGAAGACUGCGGGUUCGGGUCCCGUACGGCACG the yeast fitness was at most 0.5.
In the case of GUUCCGUUAGCGUAAUGGUAACGCGUCUCCCUCCUGAGGAGAGGACUGCGGGUUCGAGUCCCGUACGGAACG, the yeast fitness is reported as 0.748.
Work on GUUCCGUUAGCGUAGAGGUAACCCGUCUCCCUCCUAAGGAGAAGACUGCGGGUUCGAGUCCCGUACGGCACG yielded a yeast fitness of at most 0.5.
Variant GUUCCGUUAGCGUAUUGGUGACGCGUCUCCCUCCUAAGGAGAAGACUGCGGGUUCGAGUCCCGUUCGGAACG has a yeast fitness of at most 0.5.
GUUCCGUUAGCGUAAUGGUAACGCGUCUCCCUCCUCAGGAGAAGCCUGCGGGUUCGAGUCCCAUACGGAACG showed a yeast fitness of at most 0.5.
Variant GUUCCGUUAGCGUACUGGUAACGCGUCUCCCUCCUAAGGAGAAGACUGCGGGUUCGAGUCCCGUACGGUACG has a yeast fitness of 0.86.
In the case of GUUCCGUUAGCGUAAUGGUGACGCGUCUCCCUCCUAAGGAGCAGACUGCGGCUACGAGUCCCGUACGGAACG, the yeast fitness is reported as at most 0.5.
In the case of GUUCCGUUAGCGUAAUGGUAACGCGUCUCCCUCCUAAGGAGAAGACUGCGGGUUCGAGUCCCGUACGGAACG, the yeast fitness is reported as 0.991.
For GUUCCGUUAGCGUAAUGGUACCGCGUCUCCCUCCUAAGGAGAAGACUGCGGAUUCCAGUCCGGUAUGGAACG, the yeast fitness was at most 0.5.
With GUUCCGUGGGCGUAAUGGUAACGCGUCUCCCUCCUAAGGAGAAGACUGCGGGUCCGAGUCCCGUACGGAACG the yeast fitness was 0.565.
GUUCCGUUAGCGUAAUGGUAUCGCGUCUCCCUCCUGAGGCGAAGACCGCGGGUUCGAGUCCCGUACGGAACG gave a yeast fitness of at most 0.5.
With GUUCCGUUAGCGUAAUGGUAACGCGUCUCCCUCCUGAGGAGAAGAUUGCGGGUUCGAGUCCCGUACGGAACG the yeast fitness was 0.683.
With GUUCCGUUAGCGUAAUGGUACCGCGUCUCCCUCCUAAGGAGAAGAGUGGGGGUUCGAGUCCCGUACGGAACG the yeast fitness was at most 0.5.
Work on GUUCCGUGGGCGUAAUGGUAACGCGUCUCCCCGCUAAGGAGAUGACUCCGGGUUAGAGUCCCGUACGGAACG yielded a yeast fitness of at most 0.5.
GUUCCGUUAGCGUAAUGGUGACGCGUCUCCCUCCUAAAGAGAAGACUGCGGGUUCGAGUCCUGUACGGAACG gave a yeast fitness of 0.676.
For GUUCCGUGGGCGUAAUGGUAACGCGUCUCCCUCCAAAGGAGAAGACUGCGGGUUCGAGUCCCGUACGGACCG, the yeast fitness was 0.524.
GUUCCGUUAGCGUAAUGGUAGCGCGUCUGCCUCGUAAGGAGAAGACUGCGGGUUCGUGUCCGGUACGGAACG showed a yeast fitness of at most 0.5.
Variant GUUCCGUUAGCGUAGUGGUAACGCGUCUCCCUCCUAAGGAGCAGACUGCGGGUUCGAGUCCUGUACGGAACG has a yeast fitness of at most 0.5.
In the case of GUUCCGUUAGCGUAAUGGUAUCGCGUCUCCGUCCUAAGGAGAAGACUGCGGGUUCGAGUCCCGUACGGAACG, the yeast fitness is reported as 0.573.
For GUUCCGUUAGCGUGAUGGUAACGCGUCUCCCUCCUAAGGAGAAGACUGCGGGUUCGAGUCUCGUACGGAGCG, the yeast fitness was at most 0.5.
Variant GUUCCGUGGGCGUAAUGGUAACGCGUCUCCCCGCUAAGGAGAAGACUGCGGGUUCGAGUCCCGUACGGAACG has a yeast fitness of at most 0.5.
Variant GUUCCGUUAGCGUAAUGGUAACGCGUCUCCCUCCUGAGGAGAAGACUGCGGGUUCGAGUCCCGUAUGGAACG has a yeast fitness of 0.77.
With GUUCCGUGGGCGUAAUGGUAACGCGUCUCCCUCCGAAGGAGAAGACUGCGGGUUGGAGUCCCGUACGGAACG the yeast fitness was at most 0.5.
In the case of GUUCCGUGGGCGUAAUGGUAACGCGUCUCCCGCCUAAAGAGAAGACUGCGGGUUCCAGUCCCGUACGGAACG, the yeast fitness is reported as at most 0.5.
With GUUCCGUUAGCGUAAUGGUAACGCGUCUCCCUCCUGAGGAGAAGACUGCGGGUUCGAGUCCCGUACGGAACG the yeast fitness was 1.03.
Variant GUUCCGUUAGCGUAAUGGUAACGCGUCUCCCUCCUUAGGAGAAGACUGCGGGUUCGAGUCCCGUACGGAACG has a yeast fitness of 0.677.
Variant GUUCCGUUAGCGUAUUGGUAAAGCAUCUCCCUCCUAAGGAGAAGACUACGGGUUCGAGUCCCGUACGGAACG has a yeast fitness of at most 0.5.
GUUCCGUGGGCGUAAUGGUAACGCGUCCCCCUCCUAACGAGAAGACUGCGGGUUCGAGUCCUGUACGGAACG showed a yeast fitness of at most 0.5.
Variant GUUCCGUUAGCGUAGUGGUUACGCGUCCCCCUCCUAAGGAGAAGACUGCGGGUUCGAGUCCCGUACGGUACG has a yeast fitness of 0.542.
GUUCCGUUAGCGUUAUGGUAACGCGUCUCCCUCGUACGGAGAAGACUGCGGGUUCGAGUCCCGUACGGAACG gave a yeast fitness of at most 0.5.
GUUCCGUGGGCGUAAUGGUAACGCGUCUCCCCGCUAAGGAGAAGACUGCGGGUUCGAGUCACGUAUGGAACG gave a yeast fitness of at most 0.5.
For GUUCCGUUAGCGUAAUGGUGACGCGUCUCCCUCCUAAGGAGAAGACUGCGGGUUCGAGUCCCGCACGGAACG, the yeast fitness was 0.674.
For GUUCCGUUAGCGUCAUGGUAACGCGUUUCCCUCCUAAGGAGAAGAUUGCGGCUUCGAGUCCCGUACGGAACG, the yeast fitness was 0.53.
Variant GUUCCGUUAGCGUGAUGGUAACGCGUCUCCCUCCUAGGGAGAAGACUGCGGGUUCGAGUCCCGUACGGAACG has a yeast fitness of 0.624.
Variant GUUCCGUGGGCGUAAUGGUAACGCGUCUCCCUCCCAAGGAGAAGACUGCGGGUUCGAGUCCCGUACGGAACG has a yeast fitness of 0.767.
With GUUCCGUGGGCGUAAUGGUAACGCGUCUCCCUCCGAAGGAGAAGACUGCGGGUUCGAGUCCCGUACGGAACG the yeast fitness was at most 0.5.
Work on GUUCCGUUAGCGUAAUGGUGACGCGUCUCCCUCCUAAGGAGAAGACUGCGGGUUCGAGUCCCGUACGGAACG yielded a yeast fitness of 1.05.
